Most compounds without a hit are left out; they make up all but 1.8% or so of the library.
CHRM4 antagonist = CHRM4 antagonism in calcium assay | AID 624125 | CHO-hM4 cells, ACh EC80, Fluo-8 calcium fluorescence | actives 0.73% (n = 360,000) | inhibition, % at 3 µM | P08173;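 active = inhibition above its plate's cutoff, the mean inhibition of sample wells plus 3 SD, cut at about 27% in these data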;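 also: 0% = acetylcholine EC80 with DMSO and 100% = DMSO without agonist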
CHRM4 agonist = agonists of human muscarinic M4 receptor (CHRM4); actives 0.14% (n = 360,000); CHO-K1 hM4/Gqi5, Fluo-8 calcium fluorescence; vehicle 0%, full acetylcholine response 100%; P08173; activation, % at 3 µM;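 active = activation above the run mean over all test wells plus 3 SD, cut at about 32% in these data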;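 also: peak over basal fluorescence ratio per well then scaled between controls; 0% = DMSO wells and 100% = acetylcholine at EC100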
CHRM5 agonist = agonists of human muscarinic M5 receptor (CHRM5); P08912; CHO-K1 hM5 cells, Fluo-8 calcium fluorescence; 0% DMSO wells, 100% maximal acetylcholine response; activation, % at 3 µM; actives 0.19% (n = 360,000); AID 624037;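 active = activation above the run's mean over test compounds plus 3 SD, cut at about 23% in these data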;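 also: signal is peak over basal fluorescence ratio across the kinetic read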
Target sequence (P08912 whole entry, looked up): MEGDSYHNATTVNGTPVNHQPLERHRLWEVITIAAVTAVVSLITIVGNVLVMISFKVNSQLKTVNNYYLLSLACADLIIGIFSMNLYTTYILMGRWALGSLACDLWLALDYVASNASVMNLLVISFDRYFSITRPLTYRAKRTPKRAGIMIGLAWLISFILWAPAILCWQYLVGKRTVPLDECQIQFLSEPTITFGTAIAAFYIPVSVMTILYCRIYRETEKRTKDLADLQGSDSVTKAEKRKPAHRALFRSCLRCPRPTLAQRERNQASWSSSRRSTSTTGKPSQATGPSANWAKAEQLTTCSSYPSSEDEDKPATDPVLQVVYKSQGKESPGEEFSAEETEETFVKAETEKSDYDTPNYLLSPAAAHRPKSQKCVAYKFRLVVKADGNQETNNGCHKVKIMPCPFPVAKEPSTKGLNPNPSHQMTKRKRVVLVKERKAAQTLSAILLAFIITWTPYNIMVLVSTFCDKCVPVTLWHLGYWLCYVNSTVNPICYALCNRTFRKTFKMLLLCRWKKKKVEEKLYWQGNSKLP
M4 PAM = CHRM4 positive allosteric modulation. P08173. CHO-K1 hM4/Gqi5, Fluo-8 calcium fluorescence, ACh EC20; 0% = ACh EC20, 100% = maximal ACh. activation, % at 3 µM. actives 0.4% (n = 360,000). AID 624126;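 active = activation above its plate's cutoff, the mean activation of sample wells plus 3 SD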
M5 PAM = positive allosteric modulators of human muscarinic M5 receptor; P08912; CHO-K1 hM5, Fluo-8 calcium, ACh EC20 PAM; 0% = ACh EC20, 100% = ACh EC100; activation, % at 3 µM; actives 0.3% (n = 360,000); AID 624038;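 active = activation above the run cutoff, the mean activation of all test compounds plus 3 SD, cut at about 18% in these data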
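System: CHO-K1 cell line with stable human muscarinic M5 receptor expression | Also added: EC20 acetylcholine as agonist stimulus | Compound: One concentration, 3 µM final (nominal) | Timing: Fluo-8 loading 80 min at 37 °C plus 30 min room temperature | Measured by: Fluo-8 calcium dye fluorescence, kinetic read | Read-out basis: % activation, ACh-normalized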
M5 antag = CHRM5 antagonism in calcium assay. P08912. actives 0.59% (n = 360,000). CHO-hM5 cells, Fluo-8 calcium fluorescence, ACh EC80. inhibition, % at 3 µM;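 active = inhibition above a per-plate cutoff, the mean of that plate's test compounds plus 3 SD, cut at about 27% in these data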;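 also: 0% = acetylcholine EC80 with DMSO and 100% = DMSO without agonist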
* hit, by the source's call.

CC1NC(=O)COC1c1ccccc1 (centres undefined) was read as CHRM4 antagonist -7, CHRM4 agonist 0, CHRM5 agonist 2, M4 PAM 4, M5 PAM -6 and M5 antag 5.
Screening O=C1NC(=Nc2ccccc2Cl)S/C1=C\c1cc([N+](=O)[O-])ccc1O returned CHRM4 antagonist -6, CHRM4 agonist 9, CHRM5 agonist 32*, M4 PAM -12, M5 PAM -3 and M5 antag 12.
For Cc1cccc(-n2ncc3c2CCCC3NC(=O)C2CCOCC2)c1C (centres undefined) the results were CHRM4 antagonist -8, CHRM4 agonist 8, CHRM5 agonist 0, M4 PAM 6, M5 PAM 3 and M5 antag -1.
Screening Cc1cc(C(=O)Nc2ccc3ccccc3c2)c(C)o1 returned CHRM4 antagonist 12, CHRM4 agonist 1, CHRM5 agonist -4, M4 PAM -9, M5 PAM -1 and M5 antag 6.
O=C(Nc1ccc(C(F)(F)F)cc1)C1CCN(S(=O)(=O)c2ccc(N3CCCC3=O)cc2)CC1 was read as CHRM4 antagonist 3, CHRM4 agonist 3, CHRM5 agonist -2, M4 PAM -3, M5 PAM -8 and M5 antag -4.
Cc1c(NC(=O)Nc2ccc(Cl)c(Cl)c2)c(=O)n(-c2ccccc2)n1C was read as CHRM4 antagonist 10, CHRM4 agonist 12, CHRM5 agonist 0, M4 PAM 0, M5 PAM -15 and M5 antag 30*.
Cc1nc(C)c(-c2csc(Nc3ccccn3)n2)s1 was read as CHRM4 antagonist -4, CHRM4 agonist 3, CHRM5 agonist 5, M4 PAM -2, M5 PAM -5 and M5 antag 10.
For CCN(CC#CCC(O)(c1ccccc1)C1CCCC1)C(C)C (centres undefined) the results were CHRM4 antagonist 92*, CHRM4 agonist 2, CHRM5 agonist -11, M4 PAM -14, M5 PAM -15 and M5 antag 83*.
CCOC(=O)N1CCC(N2C(=O)c3ccc(C(=O)O)cc3C2=O)CC1 was read as CHRM4 antagonist -3, CHRM4 agonist 1, CHRM5 agonist -3, M4 PAM 4, M5 PAM 21* and M5 antag -4.
For CN(C)CCC=C1c2ccccc2C=Cc2ccccc21 the results were CHRM4 antagonist 99*, CHRM4 agonist 5, CHRM5 agonist 0, M4 PAM -19, M5 PAM -18 and M5 antag 99*.
`Cn1c(NCCN2CCCC2)nc2cc(-c3ccsc3)sc2c1=O` gave CHRM4 antagonist 3, CHRM4 agonist 1, CHRM5 agonist -2, M4 PAM -1, M5 PAM 0 and M5 antag -2.
CC(=O)Nc1cncc(-c2ccccc2N(C)C)n1 was read as CHRM4 antagonist -3, CHRM4 agonist 1, CHRM5 agonist -1, M4 PAM -2, M5 PAM -2 and M5 antag -4.
Cc1ccccc1N1CCN(C(=O)c2cc(C3CC3)nn2-c2ccccc2)CC1 was read as CHRM4 antagonist -7, CHRM4 agonist -1, CHRM5 agonist -8, M4 PAM -3, M5 PAM -3 and M5 antag 24.
CCCCc1cc(O)c(CCCC)c(O)c1 was read as CHRM4 antagonist 52*, CHRM4 agonist 106*, CHRM5 agonist 64*, M4 PAM -18, M5 PAM -16 and M5 antag 33*.
O=C(/C=C/c1ccc2c(c1)OCCO2)c1ccccc1 was read as CHRM4 antagonist -4, CHRM4 agonist 0, CHRM5 agonist 2, M4 PAM 4, M5 PAM 24* and M5 antag -13.
`COc1cccc(/C=N/Nc2snc(SC)c2C#N)c1O` gave CHRM4 antagonist 10, CHRM4 agonist 35*, CHRM5 agonist 21, M4 PAM -12, M5 PAM -14 and M5 antag 17.
Screening Cc1sc2ncnc(NCC(O)c3ccccc3)c2c1C (centres undefined) returned CHRM4 antagonist 7, CHRM4 agonist 18, CHRM5 agonist 8, M4 PAM -5, M5 PAM -12 and M5 antag 12.
For O=C(CCN1CCOCC1)N1c2ccccc2Sc2ccc(Cl)cc21 the results were CHRM4 antagonist 57*, CHRM4 agonist 1, CHRM5 agonist -7, M4 PAM -19, M5 PAM -17 and M5 antag 95*.
Cc1ccc(NS(=O)(=O)Cc2ccccc2)cc1Cl was read as CHRM4 antagonist -10, CHRM4 agonist 0, CHRM5 agonist -6, M4 PAM 0, M5 PAM -3 and M5 antag 1.
CC(=O)NC1(NC(C)=O)CCN(C)C(c2ccccc2)C1C (centres undefined) was read as CHRM4 antagonist 11, CHRM4 agonist 1, CHRM5 agonist 26*, M4 PAM 20, M5 PAM 10 and M5 antag -8.
CC(C)c1ccc(NC(=O)C2CC(=O)N(C3CCCC3)C2)cc1 (centres undefined) was read as CHRM4 antagonist -19, CHRM4 agonist 4, CHRM5 agonist -3, M4 PAM 18*, M5 PAM -3 and M5 antag 6.
For COC(=O)Nc1nncs1 the results were CHRM4 antagonist 0, CHRM4 agonist -1, CHRM5 agonist 0, M4 PAM -9, M5 PAM 4 and M5 antag 0.
Screening O=C(COC(=O)/C=C/c1ccccc1)Nc1ccc2c(c1)OCCO2 returned CHRM4 antagonist -19, CHRM4 agonist 0, CHRM5 agonist -1, M4 PAM 27*, M5 PAM -3 and M5 antag 7.
For CN1CCCC1CCOC(C)(c1ccccc1)c1ccc(Cl)cc1 (centres undefined) the results were CHRM4 antagonist 98*, CHRM4 agonist 15, CHRM5 agonist 3, M4 PAM -18, M5 PAM -18 and M5 antag 98*.
Screening CCCCCCn1c2c(c(=N)c3c1CCC3)CCC2 returned CHRM4 antagonist 10, CHRM4 agonist 2, CHRM5 agonist -4, M4 PAM 9, M5 PAM -1 and M5 antag 8.

Bioassay records deposited in PubChem BioAssay by The Scripps Research Institute Molecular Screening Center.
